Screens from PubChem.
FGF22 binding – FGF22 (human) thermal shift binding | Q9HCT0 | recombinant FGF22 thermal shift, SYPRO orange fluorescence; percent of sucrose octasulfate shift, DMSO zero | activity (Tm shift, normalised), % at 9.99 µM | 340,000 compounds, 1.5% hits;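 active = mean Tm shift, scaled 0 neutral to 100 positive control, at about 1.3% or above, every replicate too, limit read from the data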
S100A4 MyoIIA – blocks human S100A4 binding to myosin IIA peptide; inhibition, % at 10.7 µM; 360,000 compounds, 0.14% hits; S100A4/TAMRA-MyoIIA peptide fluorescence polarization; P26447;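 active = mean inhibition of at least 70% across replicates, with every replicate also reaching that level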
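assay system = human S100A4 monomer with TAMRA-labelled myosin IIA peptide | also added = labelled myosin peptide probe, 5 nM | incubation = 5 min between mix addition and reading | control set = DMSO and TFP controls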
PDI inh – inhibitors of human protein disulfide isomerase | PDI insulin aggregation turbidity, A650, 90 min | inhibition, % at 10 µM | 350,000 compounds, 0.052% hits | P07237 | AID 588391;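 active = mean inhibition across replicates of 30% or more, whatever share of single replicates reach that level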
ERAP1 HTS inh – ERAP1 (human) enzyme inhibition; Q9NZ08; recombinant ERAP1, Leu-AMC fluorescence, 60 min; inhibition, % at 10.7 µM; 340,000 compounds, 0.15% hits; AID 652197;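 active = mean replicate inhibition of at least 30%, or all replicates individually reaching that 30% level; inactive = mean below 30% and not every replicate reaching it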;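 note: 0% = neutral control wells and 100% = L-leucinethiol positive control wells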
ERp5 block – ERp5 (human) disulfide isomerase inhibition | Q15084 | ERp5 insulin aggregation, absorbance 650 nm, 90 min | inhibition, % at 9.99 µM | 350,000 compounds, 0.05% hits | AID 651711;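 active = mean replicate inhibition above about 25%, with every replicate also reaching it, limit read from the data, passing the limit was not always enough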
Target sequence (Q15084 whole entry, looked up): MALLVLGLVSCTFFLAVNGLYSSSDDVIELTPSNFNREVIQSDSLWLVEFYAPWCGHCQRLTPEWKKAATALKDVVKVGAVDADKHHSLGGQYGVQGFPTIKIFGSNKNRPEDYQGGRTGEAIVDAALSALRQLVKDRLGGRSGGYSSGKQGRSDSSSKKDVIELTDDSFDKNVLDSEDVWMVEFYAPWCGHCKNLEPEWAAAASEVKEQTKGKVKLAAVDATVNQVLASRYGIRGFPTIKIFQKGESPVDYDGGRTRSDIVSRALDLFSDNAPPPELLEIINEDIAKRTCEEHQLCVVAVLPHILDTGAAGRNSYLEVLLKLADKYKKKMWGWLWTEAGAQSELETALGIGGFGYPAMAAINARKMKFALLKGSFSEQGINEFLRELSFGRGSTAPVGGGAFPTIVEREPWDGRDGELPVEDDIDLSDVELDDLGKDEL
* marks the source's active call; other numbers are inactive results; . = no result shown. The entries come from a sample that favours hits as a whole.

SMILES	FGF22 binding	S100A4 MyoIIA	PDI inh	ERAP1 HTS inh	ERp5 block
CCc1nnc(NC(=O)CN2C(=O)NC3(CC(C)CC(C)(C)C3)C2=O)s1 (configuration not stated)	1	-1	7	1	-2
CCN1C(=O)S/C(=C/c2ccc(Oc3ccc([N+](=O)[O-])cn3)c(OC)c2)C1=O	43*	-5	-2	-7	1
CC(C)Oc1cccc(C(=O)C2CCCN(Cc3ccc(Oc4ncccn4)cc3)C2)c1 (configuration not stated)	43*	4	-1	1	3
COC(=O)[C@@]1(Cc2ccccc2)[C@H]2C(=O)N(C)C(=O)[C@H]2[C@H]2CN=C(SCc3ccc(Cl)cc3)N21	43*	-1	-1	3	3
Cc1cc(C)n(-c2cc(N3CCOCC3)nc(-c3ccccc3)n2)n1	0	3	11	-2	0
CC(C)NC(=O)Nc1ccc2c(c1)C(=O)N([C@@H](C)CO)C[C@@H](C)[C@H](CN(C)C)OCCCC[C@@H](C)O2	0	-3	.	0	1
O=C(CNS(=O)(=O)c1ccccc1)N/N=C/c1ccc(O)cc1	43*	-1	-3	1	5
O=[N+]([O-])c1ccc2nc(-c3ccncc3)[nH]c2c1	0	3	-12	3	3
CC(=O)OCC1=C(C(=O)O)N2C(=O)C(NC(=O)Cn3nc(C(F)F)c(Cl)c3C)C2SC1 (configuration not stated)	43*	2	7	1	3
CN(C)CCCn1c2c(c(SCC(=O)Nc3cccc4ccccc34)nc1=O)CCCC2	0	0	-3	1	5
CSc1nnc(-c2cc[n+](C)cc2)n1CCO	0	-14	-7	102*	-7
O=C(NNC(=S)Nc1ccccc1)C1CCCCC1	44*	-1	10	-3	7
CCS(=O)(=O)c1ccc(O)c(NC(=O)NC2CCCCC2)c1	0	-2	1	.	0
O=C(CCC(=O)c1cccs1)NCC(c1ccc(F)cc1)N1CCOCC1 (configuration not stated)	0	-5	3	-4	5
CCCCC(=O)Nc1nnc(SCC(=O)Nc2ccc(OC)cc2)s1	0	-8	-4	2	0
CCc1c(C)n([O-])c2c([n+]1=O)CCC2	.	.	46*	.	.
CC1CCN(C(=O)c2ccc3c(c2)OCO3)CC1	0	2	-4	3	4
O=C(Nc1nc2c(s1)CN(Cc1ccccc1)CC2)C1CCCC1	0	-1	-1	13	9
COC(=O)c1cn(NC(=O)Cn2nc([N+](=O)[O-])c(Br)c2C)c(=O)c2ccccc12	43*	3	0	7	-1
CCN(CC)C(=S)SCC(=O)Nc1ccc(S(N)(=O)=O)cc1	43*	-7	2	1	-3
CC(C)n1cc(/C=C2\NC(=O)N(c3cccc(Cl)c3)C2=O)c2ccccc21	.	1	10	4	1
O=C(NCCCN1CCOCC1)c1cc(-c2ccc(F)cc2)on1	.	.	5	.	.
CN1/C(=C\C=C2/SC(=S)NC2=O)C(C)(C)c2ccccc21	0	104*	-5	-3	2
COc1cccc(/C=C/C(=O)OCC(=O)NC(=O)NC2CCCC2)c1	0	-1	-8	0	-6
COC(=O)c1ccc2nc(NC(=O)C(C)(C)C)sc2c1	43*	-3	7	0	-5
O=C(CCS(=O)(=O)c1ccccc1)Nc1ccc(-c2nc3ccccc3s2)cc1	44*	-1	8	-1	-1
O=C(NCc1ccc(Cl)cc1)C1CCC(=O)N(C2CC2)C1 (configuration not stated)	0	0	-6	1	5
COC(=O)[C@H](C)NC(=O)/C=C/c1ccc(OC)cc1	.	.	-14	.	.
